Experimental data taken from ChEMBL document CHEMBL5058577, “EUbOPEN Chemogenomics Library 2 (Multiplex)” (2022).

System: Fibroblast
Experiment: Multiplex assay against human fibroblast
Type: toxicity, cell-based
Summary of the method: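 Cells were classed with CellPathfinder machine-learning gating, first as Hoechst high-intensity objects or normal cells, then (normal cells) as healthy, pyknosed or fragmented nuclei, and finally (pyknosed cells) as mitotic or apoptotic. Staining of live cells at seeding used Hoechst33342, BioTracker Green Microtubule Cytoskeleton Dye, MitoTracker Red and Annexin V Alexa Fluor 680, with imaging on a CQ1 microscope at 37°C and 5% CO2 after compound addition. Tubulin, mitochondrial-mass and membrane-permeability phenotypes are per cents of healthy-nucleus cells.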

[1] = 12 h, 1 µM, compound concentration 1 uM, replicate 1
[2] = 12 h, 1 µM, compound concentration 1 uM, replicate 2
[3] = 12 h, 10 µM, compound concentration 10 uM, replicate 1
[4] = 12 h, 10 µM, compound concentration 10 uM, replicate 2
[5] = 24 h, 1 µM, compound concentration 1 uM, replicate 1
[6] = 24 h, 1 µM, compound concentration 1 uM, replicate 2
[7] = 24 h, 10 µM, compound concentration 10 uM, replicate 1
[8] = 24 h, 10 µM, compound concentration 10 uM, replicate 2
[9] = 48 h, 1 µM, compound concentration 1 uM, replicate 1
[10] = 48 h, 1 µM, compound concentration 1 uM, replicate 2
[11] = 48 h, 10 µM, compound concentration 10 uM, replicate 1
[12] = 48 h, 10 µM, compound concentration 10 uM, replicate 2

CNC[C@H](O)c1ccc(O)c(O)c1 [EPINEPHRINE]
Population Apoptotic (%) [1]: 36% | Population Fragmented Nuclei (%) [1]: 17% | Population Healthy Nuclei (%) [1]: 66% | Population Hoechst High Intensity Objects (%) [1]: 1% | Population Membrane Permeable-Phenotype (%) [1]: 1% | Population Mitochondria Different-Phenotype (%) [1]: 3% | Population Mitotic Cells (%) [1]: 63% | Population Normal (%) [1]: 98% | Population Pyknosed Nuclei (%) [1]: 16% | Population Tubulin-Different-Phenotype (%) [1]: 15% | Population Apoptotic (%) [2]: 40% | Population Fragmented Nuclei (%) [2]: 38% | Population Healthy Nuclei (%) [2]: 44% | Population Membrane Permeable-Phenotype (%) [2]: 13% | Population Mitochondria Different-Phenotype (%) [2]: 7% | Population Mitotic Cells (%) [2]: 60% | Population Pyknosed Nuclei (%) [2]: 17% | Population Tubulin-Different-Phenotype (%) [2]: 42% | Population Apoptotic (%) [3]: 40% | Population Fragmented Nuclei (%) [3]: 18% | Population Healthy Nuclei (%) [3]: 61% | Population Hoechst High Intensity Objects (%) [3]: 3% | Population Membrane Permeable-Phenotype (%) [3]: 1% | Population Mitochondria Different-Phenotype (%) [3]: 6% | Population Mitotic Cells (%) [3]: 60% | Population Normal (%) [3]: 96% | Population Pyknosed Nuclei (%) [3]: 20% | Population Tubulin-Different-Phenotype (%) [3]: 23% | Population Apoptotic (%) [4]: 32% | Population Fragmented Nuclei (%) [4]: 39% | Population Healthy Nuclei (%) [4]: 37% | Population Hoechst High Intensity Objects (%) [4]: 7% | Population Membrane Permeable-Phenotype (%) [4]: 12% | Population Mitochondria Different-Phenotype (%) [4]: 8% | Population Mitotic Cells (%) [4]: 67% | Population Normal (%) [4]: 92% | Population Pyknosed Nuclei (%) [4]: 23% | Population Tubulin-Different-Phenotype (%) [4]: 55% | Population Apoptotic (%) [5]: 54% | Population Fragmented Nuclei (%) [5]: 12% | Population Healthy Nuclei (%) [5]: 70% | Population Hoechst High Intensity Objects (%) [5]: 0% | Population Membrane Permeable-Phenotype (%) [5]: 0% | Population Mitochondria Different-Phenotype (%) [5]: 3% | Population Mitotic Cells (%) [5]: 45% | Population Normal (%) [5]: 99% | Population Pyknosed Nuclei (%) [5]: 16% | Population Tubulin-Different-Phenotype (%) [5]: 11% | Population Apoptotic (%) [6]: 23% | Population Fragmented Nuclei (%) [6]: 38% | Population Healthy Nuclei (%) [6]: 47% | Population Hoechst High Intensity Objects (%) [6]: 3% | Population Membrane Permeable-Phenotype (%) [6]: 12% | Population Mitochondria Different-Phenotype (%) [6]: 6% | Population Mitotic Cells (%) [6]: 76% | Population Normal (%) [6]: 96% | Population Pyknosed Nuclei (%) [6]: 14% | Population Tubulin-Different-Phenotype (%) [6]: 32% | Population Apoptotic (%) [7]: 65% | Population Fragmented Nuclei (%) [7]: 16% | Population Healthy Nuclei (%) [7]: 60% | Population Hoechst High Intensity Objects (%) [7]: 3% | Population Membrane Permeable-Phenotype (%) [7]: 0% | Population Mitochondria Different-Phenotype (%) [7]: 5% | Population Mitotic Cells (%) [7]: 34% | Population Normal (%) [7]: 96% | Population Pyknosed Nuclei (%) [7]: 23% | Population Tubulin-Different-Phenotype (%) [7]: 21% | Population Apoptotic (%) [8]: 38% | Population Fragmented Nuclei (%) [8]: 39% | Population Healthy Nuclei (%) [8]: 44% | Population Membrane Permeable-Phenotype (%) [8]: 12% | Population Mitochondria Different-Phenotype (%) [8]: 4% | Population Mitotic Cells (%) [8]: 61% | Population Pyknosed Nuclei (%) [8]: 15% | Population Tubulin-Different-Phenotype (%) [8]: 51% | Population Apoptotic (%) [9]: 50% | Population Fragmented Nuclei (%) [9]: 17% | Population Healthy Nuclei (%) [9]: 67% | Population Hoechst High Intensity Objects (%) [9]: 1% | Population Membrane Permeable-Phenotype (%) [9]: 0% | Population Mitochondria Different-Phenotype (%) [9]: 6% | Population Mitotic Cells (%) [9]: 50% | Population Normal (%) [9]: 98% | Population Pyknosed Nuclei (%) [9]: 15% | Population Tubulin-Different-Phenotype (%) [9]: 23% | Population Apoptotic (%) [10]: 38% | Population Fragmented Nuclei (%) [10]: 41% | Population Healthy Nuclei (%) [10]: 48% | Population Membrane Permeable-Phenotype (%) [10]: 6% | Population Mitochondria Different-Phenotype (%) [10]: 5% | Population Mitotic Cells (%) [10]: 61% | Population Pyknosed Nuclei (%) [10]: 10% | Population Tubulin-Different-Phenotype (%) [10]: 45% | Population Apoptotic (%) [11]: 77% | Population Fragmented Nuclei (%) [11]: 20% | Population Healthy Nuclei (%) [11]: 65% | Population Hoechst High Intensity Objects (%) [11]: 2% | Population Membrane Permeable-Phenotype (%) [11]: 2% | Population Mitochondria Different-Phenotype (%) [11]: 4% | Population Mitotic Cells (%) [11]: 22% | Population Normal (%) [11]: 97% | Population Pyknosed Nuclei (%) [11]: 13% | Population Tubulin-Different-Phenotype (%) [11]: 32% | Population Apoptotic (%) [12]: 37% | Population Fragmented Nuclei (%) [12]: 50% | Population Healthy Nuclei (%) [12]: 44% | Population Hoechst High Intensity Objects (%) [12]: 3% | Population Membrane Permeable-Phenotype (%) [12]: 6% | Population Mitochondria Different-Phenotype (%) [12]: 3% | Population Mitotic Cells (%) [12]: 62% | Population Normal (%) [12]: 96% | Population Pyknosed Nuclei (%) [12]: 5% | Population Tubulin-Different-Phenotype (%) [12]: 46%

O=S(=O)(c1ccccc1)c1cnc2c(N3CCNCC3)cccc2c1 [INTEPIRDINE]
Population Apoptotic (%) [1]: 50% | Population Fragmented Nuclei (%) [1]: 23% | Population Healthy Nuclei (%) [1]: 67% | Population Hoechst High Intensity Objects (%) [1]: 3% | Population Membrane Permeable-Phenotype (%) [1]: 0% | Population Mitochondria Different-Phenotype (%) [1]: 2% | Population Mitotic Cells (%) [1]: 50% | Population Normal (%) [1]: 96% | Population Pyknosed Nuclei (%) [1]: 9% | Population Tubulin-Different-Phenotype (%) [1]: 26% | Total Cell Count [1]: 212 | Population Apoptotic (%) [2]: 34% | Population Fragmented Nuclei (%) [2]: 28% | Population Healthy Nuclei (%) [2]: 47% | Population Hoechst High Intensity Objects (%) [2]: 4% | Population Membrane Permeable-Phenotype (%) [2]: 7% | Population Mitochondria Different-Phenotype (%) [2]: 7% | Population Mitotic Cells (%) [2]: 65% | Population Normal (%) [2]: 95% | Population Pyknosed Nuclei (%) [2]: 24% | Population Tubulin-Different-Phenotype (%) [2]: 61% | Total Cell Count [2]: 148 | Population Apoptotic (%) [3]: 75% | Population Fragmented Nuclei (%) [3]: 22% | Population Healthy Nuclei (%) [3]: 62% | Population Hoechst High Intensity Objects (%) [3]: 1% | Population Membrane Permeable-Phenotype (%) [3]: 1% | Population Mitochondria Different-Phenotype (%) [3]: 8% | Population Mitotic Cells (%) [3]: 25% | Population Normal (%) [3]: 98% | Population Pyknosed Nuclei (%) [3]: 14% | Population Tubulin-Different-Phenotype (%) [3]: 44% | Total Cell Count [3]: 138 | Population Apoptotic (%) [4]: 61% | Population Fragmented Nuclei (%) [4]: 43% | Population Healthy Nuclei (%) [4]: 40% | Population Hoechst High Intensity Objects (%) [4]: 6% | Population Membrane Permeable-Phenotype (%) [4]: 5% | Population Mitochondria Different-Phenotype (%) [4]: 13% | Population Mitotic Cells (%) [4]: 38% | Population Normal (%) [4]: 93% | Population Pyknosed Nuclei (%) [4]: 16% | Population Tubulin-Different-Phenotype (%) [4]: 68% | Total Cell Count [4]: 136 | Population Apoptotic (%) [5]: 54% | Population Fragmented Nuclei (%) [5]: 16% | Population Healthy Nuclei (%) [5]: 72% | Population Hoechst High Intensity Objects (%) [5]: 5% | Population Membrane Permeable-Phenotype (%) [5]: 2% | Population Mitochondria Different-Phenotype (%) [5]: 4% | Population Mitotic Cells (%) [5]: 45% | Population Normal (%) [5]: 94% | Population Pyknosed Nuclei (%) [5]: 10% | Population Tubulin-Different-Phenotype (%) [5]: 28% | Total Cell Count [5]: 212 | Population Apoptotic (%) [6]: 41% | Population Fragmented Nuclei (%) [6]: 32% | Population Healthy Nuclei (%) [6]: 44% | Population Hoechst High Intensity Objects (%) [6]: 0% | Population Membrane Permeable-Phenotype (%) [6]: 1% | Population Mitotic Cells (%) [6]: 58% | Population Normal (%) [6]: 99% | Population Pyknosed Nuclei (%) [6]: 24% | Population Tubulin-Different-Phenotype (%) [6]: 59% | Total Cell Count [6]: 151 | Population Apoptotic (%) [7]: 40% | Population Fragmented Nuclei (%) [7]: 28% | Population Healthy Nuclei (%) [7]: 65% | Population Hoechst High Intensity Objects (%) [7]: 1% | Population Membrane Permeable-Phenotype (%) [7]: 0% | Population Mitochondria Different-Phenotype (%) [7]: 7% | Population Mitotic Cells (%) [7]: 60% | Population Normal (%) [7]: 98% | Population Pyknosed Nuclei (%) [7]: 6% | Population Tubulin-Different-Phenotype (%) [7]: 50% | Total Cell Count [7]: 152 | Population Apoptotic (%) [8]: 91% | Population Fragmented Nuclei (%) [8]: 39% | Population Healthy Nuclei (%) [8]: 50% | Population Hoechst High Intensity Objects (%) [8]: 4% | Population Membrane Permeable-Phenotype (%) [8]: 3% | Population Mitochondria Different-Phenotype (%) [8]: 15% | Population Mitotic Cells (%) [8]: 8% | Population Normal (%) [8]: 95% | Population Pyknosed Nuclei (%) [8]: 10% | Population Tubulin-Different-Phenotype (%) [8]: 67% | Total Cell Count [8]: 123 | Population Apoptotic (%) [9]: 66% | Population Fragmented Nuclei (%) [9]: 22% | Population Healthy Nuclei (%) [9]: 69% | Population Hoechst High Intensity Objects (%) [9]: 5% | Population Membrane Permeable-Phenotype (%) [9]: 0% | Population Mitochondria Different-Phenotype (%) [9]: 2% | Population Mitotic Cells (%) [9]: 33% | Population Normal (%) [9]: 94% | Population Pyknosed Nuclei (%) [9]: 7% | Population Tubulin-Different-Phenotype (%) [9]: 34% | Total Cell Count [9]: 213 | Population Apoptotic (%) [10]: 52% | Population Fragmented Nuclei (%) [10]: 39% | Population Healthy Nuclei (%) [10]: 45% | Population Hoechst High Intensity Objects (%) [10]: 3% | Population Membrane Permeable-Phenotype (%) [10]: 1% | Population Mitotic Cells (%) [10]: 48% | Population Normal (%) [10]: 96% | Population Pyknosed Nuclei (%) [10]: 15% | Population Tubulin-Different-Phenotype (%) [10]: 54% | Total Cell Count [10]: 170 | Population Apoptotic (%) [11]: 63% | Population Fragmented Nuclei (%) [11]: 23% | Population Healthy Nuclei (%) [11]: 67% | Population Hoechst High Intensity Objects (%) [11]: 3% | Population Membrane Permeable-Phenotype (%) [11]: 1% | Population Mitochondria Different-Phenotype (%) [11]: 15% | Population Mitotic Cells (%) [11]: 36% | Population Normal (%) [11]: 96% | Population Pyknosed Nuclei (%) [11]: 8% | Population Tubulin-Different-Phenotype (%) [11]: 47% | Total Cell Count [11]: 139 | Population Apoptotic (%) [12]: 40% | Population Fragmented Nuclei (%) [12]: 48% | Population Healthy Nuclei (%) [12]: 38% | Population Hoechst High Intensity Objects (%) [12]: 6% | Population Membrane Permeable-Phenotype (%) [12]: 6% | Population Mitochondria Different-Phenotype (%) [12]: 6% | Population Mitotic Cells (%) [12]: 60% | Population Normal (%) [12]: 93% | Population Pyknosed Nuclei (%) [12]: 12% | Population Tubulin-Different-Phenotype (%) [12]: 57% | Total Cell Count [12]: 125
